Assay results gathered from unrelated publications.
Compare with care: the assays were run in different laboratories.
Target: Activin receptor type-1B (ACVR1B, Homo sapiens, UniProt P36896)
Residues used in one study (P36896 24-505): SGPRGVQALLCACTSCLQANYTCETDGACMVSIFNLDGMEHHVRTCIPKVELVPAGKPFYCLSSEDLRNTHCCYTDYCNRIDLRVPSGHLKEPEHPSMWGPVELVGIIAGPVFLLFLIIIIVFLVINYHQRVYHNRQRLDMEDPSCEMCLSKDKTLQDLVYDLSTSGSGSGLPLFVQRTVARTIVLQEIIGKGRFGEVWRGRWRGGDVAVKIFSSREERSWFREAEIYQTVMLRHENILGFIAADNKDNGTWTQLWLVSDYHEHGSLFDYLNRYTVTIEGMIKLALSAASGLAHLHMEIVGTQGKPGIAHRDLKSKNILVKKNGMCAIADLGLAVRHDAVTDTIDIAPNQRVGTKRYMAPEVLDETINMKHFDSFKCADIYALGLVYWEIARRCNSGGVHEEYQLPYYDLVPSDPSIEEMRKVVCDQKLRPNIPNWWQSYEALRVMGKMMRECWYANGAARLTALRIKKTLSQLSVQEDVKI

| Compound | assay | conditions | remaining binding [%] |
| --- | --- | --- | --- |
| O=C(c1ccc(Nc2ncc(Cl)c(-c3ccc(Cl)s3)n2)cc1)N1CCC(N2CCCC2)CC1 | binding, competition with immobilised ligand | 1 µM | 58 |
| Cc1cnn2ncc(-c3ccnc(N(C)C)n3)c2c1 | binding | 1 µM | 100 |
| O=C(Nc1cnc(Oc2ccc(F)cc2)nc1)N1CCc2ncccc2[C@@H]1c1ccc(F)cc1 | cell-free assay, competition with immobilised ligand | 1 µM | 100 |
| CN(C)c1nccc(-c2cnn3ncccc23)n1 | binding | 1 µM | 96 |
| CC(C)(C)c1ccc(-c2nc(CBr)nn2-c2cccc(O)c2)cc1 | cell-free assay, competition with immobilised ligand | 10 µM | 100 |
| O=C(NS(=O)(=O)c1ccc(NCC2CCOCC2)c([N+](=O)[O-])c1)c1ccc(N2CCN(Cc3ccc(C(F)(F)F)cc3-c3ccc(Cl)cc3)CC2)cc1Oc1cnc2[nH]ccc2c1 | cell-free assay, competition with immobilised ligand | 1 µM | 59 |
| N#Cc1ccccc1CSc1nnc2c(n1)[nH]c1ccccc12 | binding, competition with immobilised ligand | 10 µM | 91 |
| O=C(NCc1ncc(C(F)(F)F)cc1Cl)c1ccc2c(c1)C1(CCS(=O)(=O)CC1)[C@@H](C1CC1)N2S(=O)(=O)c1ccc(F)cc1 | cell-free assay, competition with immobilised ligand | 1 µM | 87 |
| CNC(=O)[C@@H]1CC[C@@H](n2c(-c3ccc4cnccc4c3)nc3ccc(C(=O)NCc4cccc(C(N)=O)c4)cc32)C1 | binding, competition with immobilised ligand | 1 µM | 100 |
| CC(C)CC(=O)N1CCc2nc(-c3ccc(Br)cc3)nc(N(C)Cc3ccccc3)c2C1 | cell-free assay, competition with immobilised ligand | 0.1 µM | 89 |
| O=C(NCC1CCOCC1)c1n[nH]cc1NC(=O)c1c(F)cccc1F | binding, competition with immobilised ligand | 1 µM | 100 |
| C[C@@H]1CN(c2ccc3ncc(-c4ccc5[nH]nc(C6CC6)c5c4)n3n2)C[C@H](C)O1 | binding, competition with immobilised ligand | 0.5 µM | 100 |
| N[C@H]1CCN(c2nccc(-c3cnn4ncccc34)n2)C1 | binding | 1 µM | 77 |
| CC(=O)C1=C(C)N(c2cccc(C(F)(F)F)c2)C(=O)N[C@@H]1c1ccc(C#N)nc1 | cell-free assay, competition with immobilised ligand | 1 µM | 100 |
| Cc1cnc(Nc2ccc(C(=O)N3CCC(N4CCCC4)CC3)cc2)nc1-c1cc2ccccc2s1 | binding, competition with immobilised ligand | 1 µM | 33 |
| CNC(=O)c1ccc(Nc2ncc(C(F)(F)F)c(NCc3nccnc3N(C)S(C)(=O)=O)n2)cc1 | cell-free assay, competition with immobilised ligand | 0.1 µM | 69 |
| c1cnn2ncc(-c3ccnc(N4CCC45COC5)n3)c2c1 | binding | 1 µM | 82 |
| O=C(NCCCN1CCOCC1)c1ccc(Nc2ncc(Cl)c(-c3ccc(Cl)s3)n2)cc1 | binding, competition with immobilised ligand | 1 µM | 59 |
| CN(C)c1ncnc(-c2ccc3nc(Nc4cc(CN5CCN(C(=O)CC(F)(F)F)CC5)ccn4)[nH]c3c2)c1Cl | cell-free assay, competition with immobilised ligand | 1 µM | 91 |
| COc1cnc(Nc2cccc(S(N)(=O)=O)c2)nc1N1CCN(c2ccccc2)C(=O)C1 | binding, competition with immobilised ligand | 1 µM | 100 |
| C[C@@H](c1ccc(-n2cnc3c(N)ncnc32)cc1)N1CCc2nn(C)c(Cc3ccccc3)c2C1=O | binding, competition with immobilised ligand | 0.1 µM | 93 |
| CN(C)c1ncc(F)c(-c2cnn3ncccc23)n1 | binding | 1 µM | 100 |
| COc1ncc2cc3ccccc3nc2c1C#N | cell-free assay, competition with immobilised ligand | 5 µM | 88 |
| C=CC(=O)N1CCC(C(=O)NCC(=O)N2CCN(c3nc(-c4cnc(N)nc4C(F)F)nc(N4CCOCC4)n3)CC2)CC1 | binding, competition with immobilised ligand | 1 µM | 82 |
| C[C@@H]1CCN(c2nccc(-c3cnn4ncccc34)n2)C1 | binding | 1 µM | 76 |
